Screens deposited in PubChem by several laboratories.
Sampled rows, rich in hits. Any-hit rate of the full collection: about 3.5%.
PAFAH2 FP inh: inhibitors of human PAFAH2. inhibition, % at 3.39 µM. recombinant PAFAH2, FP-rhodamine activity probe, fluorescence polarization. 340,000 compounds, 0.99% hits. Q99487;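 active = inhibition above the mean over all tested compounds plus 3 SD, cut at about 30% in these data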;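 also: inhibitors block probe labeling of enzyme so polarization drops; 0% = enzyme with DMSO and 100% = wells lacking PAFAH2 protein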
pPAFAH FP inh: pPAFAH (human) enzyme inhibition. recombinant pPAFAH, FP-rhodamine probe fluorescence polarization. Q13093. inhibition, % at 3.39 µM. 330,000 compounds, 1.5% hits. AID 463082;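 active = inhibition above the mean inhibition across the screen plus 3 SD, cut at about 25% in these data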;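 also: inhibitors block binding of the rhodamine activity-based probe so polarization drops; 0% = enzyme with DMSO and 100% = wells lacking pPAFAH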
PREPL inh: inhibitors of human prolyl oligopeptidase-like enzyme PREPL; recombinant PREPL, fluorescence polarization activity-based probe; inhibition, % at 5.96 µM; 320,000 compounds, 0.68% hits; AID 2751; in the data active = inhibition above about 43%;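 also: 0% = enzyme with DMSO and 100% = wells lacking enzyme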
PAFAH1B2 inh: blocks human PAF acetylhydrolase 1b catalytic subunit 2. P68402. recombinant PAFAH1B2, FP-rhodamine activity probe, fluorescence polarization. inhibition, % at 3.39 µM. 340,000 compounds, 1.2% hits. AID 492953;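 active = inhibition above the mean of all tested compounds plus 3 SD, cut at about 24% in these data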;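 also: 0% = enzyme with DMSO and 100% = wells lacking PAFAH1B2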
Target sequence (P68402 whole entry, looked up): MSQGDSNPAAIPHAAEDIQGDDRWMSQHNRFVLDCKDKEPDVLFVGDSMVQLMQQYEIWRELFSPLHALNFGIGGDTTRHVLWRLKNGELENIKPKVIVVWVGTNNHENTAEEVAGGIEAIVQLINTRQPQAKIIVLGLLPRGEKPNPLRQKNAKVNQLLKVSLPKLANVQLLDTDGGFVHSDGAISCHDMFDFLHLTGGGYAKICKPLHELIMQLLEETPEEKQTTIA
PAFAH1B3 inh: blocks human PAF acetylhydrolase 1B catalytic subunit 3; Q15102; recombinant PAFAH1B3, FP-rhodamine probe, fluorescence polarization; inhibition, % at 3.39 µM; 340,000 compounds, 0.28% hits; AID 492972;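 active = inhibition above the screen-wide average of all tested compounds plus 3 SD, cut at about 25% in these data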;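 also: 0% = enzyme with DMSO only and 100% = wells lacking PAFAH1B3 protein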
Target sequence (Q15102 whole entry, looked up): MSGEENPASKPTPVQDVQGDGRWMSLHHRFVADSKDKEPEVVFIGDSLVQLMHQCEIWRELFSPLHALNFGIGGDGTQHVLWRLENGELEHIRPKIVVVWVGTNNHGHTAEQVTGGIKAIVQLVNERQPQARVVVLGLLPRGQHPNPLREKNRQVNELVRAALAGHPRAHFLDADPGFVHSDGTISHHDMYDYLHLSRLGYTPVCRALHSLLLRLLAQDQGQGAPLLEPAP
Apaf1 inhib: blocks human Apaf-1 apoptosome activity; O14727; reconstituted apoptosome caspase-3 activity, DEVD-Rh110 fluorescence; inhibition, % at 20 µM; 330,000 compounds, 0.71% hits; active = inhibition of at least 40% at 20 µM;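 also: plate controls were DMSO wells for no effect and DEVD-CHO caspase inhibitor wells for full effect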
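Assay system: Apoptosome proteins | Medium: pH 7.5 Hepes buffer with CHAPS, BSA, DTT | Also added: Cytochrome c and DEVD-Rh110 substrate | Times: 30 min plus 50 min, RT | Detection: Rhodamine 110 fluorescence at Ex 480/Em 540 nm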
PAFAH2 FP conf: PAFAH2 (human) inhibition, confirmed; inhibition, % at 3.39 µM; shares compounds with PAFAH2 FP inh; recombinant PAFAH2, FP-rhodamine activity probe, fluorescence polarization; AID 493030; 2,300 compounds, 65% hits;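 active = mean inhibition over three repeats above a set limit taken from the earlier primary screen, cut at about 30% in these data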;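 also: inhibitor blocks binding of rhodamine activity probe so polarization falls; 0% = enzyme with DMSO and 100% = wells lacking PAFAH2 protein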
* = called active by the depositor; . = no result given.

SMILES | PAFAH2 FP inh | pPAFAH FP inh | PREPL inh | PAFAH1B2 inh | PAFAH1B3 inh | Apaf1 inhib | PAFAH2 FP conf
O=[N+]([O-])c1ccc(O)c(/C=N/n2c(CO)nc3ccccc32)c1 | 5 | 1 | 1 | 9 | 10 | 2 | .
CCOc1ccc(NC(=O)COC(=O)c2ccc3c(c2)OCO3)cc1 | 64* | 5 | 3 | 2 | -6 | -3 | 62*
CCCCOC(=O)c1ccc(NC(C)=O)cc1 | -3 | -5 | -3 | -4 | 9 | 8 | .
COc1ccc(/C=C2\N=C(c3c(-c4ccccc4)noc3C)OC2=O)cc1OC | 34* | 2 | -5 | 1 | 7 | -20 | 14
CCOC(=O)c1sc(=S)n(-c2ccccc2)c1N(C(C)=O)C(C)=O | 35* | 3 | 2 | 0 | -4 | 0 | 18
Cc1ccc(C(=O)NCCSc2c(C)[nH]c3ccccc23)cc1[N+](=O)[O-] | 30* | 6 | 8 | 8 | 6 | 10 | 19
O=C(COC(=O)C1=COCCO1)Nc1ccc([N+](=O)[O-])cc1C(F)(F)F | 32* | 6 | -2 | 4 | 6 | 2 | 19
Cc1ccc(-c2nc(C#N)c(N3CCC(C(N)=O)CC3)o2)cc1 | 5 | -2 | 15 | 0 | 0 | 4 | .
CC(C)CN(C(=O)C1CCCC1)C1CCS(=O)(=O)C1 (centres undefined) | 5 | . | . | 6 | 0 | -1 | .
CCN(CC)S(=O)(=O)c1cccc(NC(=O)COC(=O)C2CC3C=CC2C3)c1 (centres undefined) | 38* | 20 | 15 | 3 | -3 | 12 | 26
O=C1C2CCCN2C(=O)N1CCCN1CCN(c2cccc(Cl)c2)CC1 (centres undefined) | 5 | 14 | 15 | 5 | 9 | 2 | .
COc1ccc(CNC2CC(=O)N(C)C2=O)cc1 (centres undefined) | 2 | 0 | 2 | 1 | 2 | -19 | .
CCn1cc(C(=O)OCC(=O)NCc2ccccc2Cl)c(=O)c2ccc(C)nc21 | 35* | 3 | 6 | 0 | 3 | 4 | 23
O=C(Nc1cccc(C(F)(F)F)c1)C1C2CC3OC(=O)C1C3C2 (centres undefined) | -18 | 4 | -3 | 4 | 5 | -2 | .
Cn1c(=O)n(C)c2cc(NC(=O)COc3ccc(F)cc3)ccc21 | 2 | 3 | 5 | 2 | -2 | 1 | .
CC(C)c1ccc(S(=O)(=O)N2CCN(CC(=O)c3ccc(O)c(O)c3)CC2)cc1 | 17 | 20 | 18 | 6 | 7 | 19 | .
N#C/C(=C\c1c(Cl)cccc1Cl)c1nc2ccccc2o1 | 33* | 1 | -3 | -2 | 0 | 10 | 33*
COc1ccc(CNC(=O)[C@H](C)NC(=O)C2CCN(C(=O)[C@@H](N)Cc3ccccc3)CC2)cc1 | -6 | 2 | 10 | -3 | 8 | -13 | .
CC1(C)CC(=O)C/C(=N/NC(=O)COc2ccc(Cl)cc2Cl)C1 | 40* | 11 | 11 | -2 | 11 | 2 | 22
CC(C)CC(NC(=O)C1CCC(=O)N1C(=O)OCc1ccccc1)C(=O)NC(Cc1ccccc1)C(N)=O (centres undefined) | 52* | 4 | -1 | 7 | 1 | 2 | 48*
CCC(C)C(NC(=O)C1CCC(=O)N1C(=O)OCc1ccccc1)C(=O)NC(Cc1ccccc1)C(N)=O (centres undefined) | 78* | 2 | 7 | 7 | -1 | 10 | 64*
CC1CCCC(C(=O)O)N1C(=O)CCSC(=O)c1ccccc1 (centres undefined) | 44* | 1 | -2 | 2 | 11 | -26 | 46*
CC(C)CN1CC(C(=O)O)CC1=O (centres undefined) | -3 | 1 | 7 | 1 | 5 | 3 | .
CC(=O)N1CCc2ccccc2C1CC(=O)O (centres undefined) | 1 | 10 | 3 | 0 | 3 | 2 | .
O=C(COC(=O)c1ccccc1C(=O)c1ccccc1)NCc1ccc(F)cc1 | 43* | 3 | 8 | 1 | 5 | 0 | 36*
SMILES | PAFAH2 FP inh | pPAFAH FP inh | PREPL inh | PAFAH1B2 inh | PAFAH1B3 inh | Apaf1 inhib | PAFAH2 FP conf
CCCc1c(C(=O)Nc2ccc(C(F)(F)F)cc2)cnn1-c1ccccc1 | 1 | -4 | 14 | 1 | 8 | -8 | .
Cc1ccc(C(=O)OCC(=O)NC(C)C)cc1S(=O)(=O)N1CCOCC1 | 32* | 11 | 11 | 1 | 1 | -2 | 23
O=C(Nc1c(Cl)ccc2nsnc12)c1ccc([N+](=O)[O-])o1 | -2 | 3 | 12 | 0 | -7 | -3 | .
COc1ccccc1NS(=O)(=O)c1cccc(C(=O)NCC(c2ccccc2OC)N2CCCC2)c1 (centres undefined) | 4 | 3 | 15 | 1 | 5 | 27 | .
COc1ccc(Cl)cc1C(=O)NCCN(C)C | 10 | 1 | -5 | 5 | 3 | 5 | .
Cc1ccccc1C(=O)O/N=C1\CCS(=O)(=O)c2sccc21 | 68* | 7 | 30 | 12 | -9 | 2 | 68*
COc1cc2nc(CN3CCN(S(=O)(=O)c4ccc(Cl)cc4)CC3)[nH]c(=O)c2cc1OC | 6 | 1 | 1 | 6 | 10 | -3 | .
COc1ccc(COC[C@H](C)[C@H](O)[C@@H](C)[C@H]2OC(=O)[C@@H]2C)cc1 | 69* | 10 | 4 | -3 | 8 | -5 | 78*
COc1cc(NC(=O)COC(=O)C=C(C)C)c(C)cc1[N+](=O)[O-] | 61* | 8 | 1 | -2 | 9 | 2 | 28
CCN(CC)S(=O)(=O)c1cccc(NC(=O)COC(=O)/C=C/c2cccs2)c1 | 67* | 9 | 9 | 3 | -5 | -5 | 58*
NC(=O)c1sc(=S)n2c1[nH]c(=O)c1sccc12 | 14 | 10 | 16 | 5 | 7 | 2 | .
Cc1cccc(C)c1N(CC(=O)NCc1ccco1)C(=O)CNS(=O)(=O)c1ccc(F)cc1 | -7 | 5 | 1 | 8 | 1 | 0 | .
CCOc1ccccc1/C=C/c1onc(C)c1S(=O)(=O)N1CCC(C(=O)NC(C)(C)C)CC1 | 1 | -2 | 2 | 4 | 3 | 9 | .
COc1ccc(/C=C/C(=O)OCC(=O)NC(C)CCc2ccccc2)cc1OC (centres undefined) | 64* | 6 | 8 | 6 | 2 | 1 | 59*
O=C(NCC1CCCO1)C(Cc1ccccc1)N1C(=O)C2C3C=CC(C4CC34)C2C1=O (centres undefined) | 43* | 0 | 1 | 2 | 5 | -7 | 26
O=C(COC(=O)C1=COCCO1)Nc1ccccc1Oc1ccccc1 | 8 | 5 | 4 | 4 | -2 | -20 | .
CCCNC(=O)COC(=O)/C=C/c1ccc(C)o1 | 40* | 5 | 0 | 3 | 5 | 2 | 37*
CSc1ncccc1C(=O)OCC(=O)NC1CC1 | 5 | . | . | 6 | 10 | -10 | .
O=C(C1=C(O)C(=O)N(Cc2cccnc2)C1c1ccccn1)c1cccs1 (centres undefined) | 0 | 2 | 5 | 4 | 3 | 3 | .
O=C(CNC(=O)c1cccc(OC(F)F)c1)OCn1nnc2ccccc2c1=O | 2 | 4 | 5 | 5 | 4 | 4 | .
C=CCNC(=O)COC(=O)c1ccc(C)c(NC(=O)c2ccco2)c1 | 36* | 1 | -6 | 5 | 0 | -16 | 30*
